Data published in paper PMC10834355 (Cell metabolism, 2023).
Read-outs that look alike come from different tables or passages of the source. Values belong to the molecule of their own block, whether it stands above or below them.

Experiments:
human β-cell = conditions: ref El Ouaamari et al., 2016; cited from earlier work
[1] = target: human pancreatic elastase (PE); assay: Absorbance-based protease activity assay, human PE; assay type: biochemical; conditions: read-out: IC50 PE
Summary of the method: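 Human pancreatic elastase (500 ng) mixed with 15 two-fold dilutions of test compound starting at 20 μM. Blank (no-enzyme) and DMSO wells serve as controls. Preincubated 3 min at 37°C, then N-methoxysuccinyl-Ala-Ala-Pro-Val-p-nitroanilide added. After 2 h at 37°C, absorbance read at 405 nm, 21 reads over 5 min. IC50 derived from the dilution series.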

Ins+ cells = assay: β-cell regeneration after metronidazole ablation in Tg; assay type: in vivo, zebrafish (Danio rerio); conditions: added to growth medium 4–6 dpf, vs DMSO
Summary of the method: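 Tg(ins:flag-NTR);Tg(tp1:H2BmCherry) zebrafish larvae had β-cells ablated in E3 medium with 10 mM metronidazole, 1% DMSO and 0.2 mM 1-phenyl-2-thiourea from 3 to 4 dpf. From 4 to 6 dpf, larvae were exposed to DMSO or test compound in the medium. Larvae then euthanized, fixed, immunostained with anti-insulin (1:100), imaged and Ins+ cells counted.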

[2] = target: porcine pancreatic elastase (pPE) (Sus scrofa, UniProt P00772); assay: Absorbance-based protease activity assay, pPE; assay type: biochemical
Sequence of porcine pancreatic elastase (pPE) (P00772 27-266): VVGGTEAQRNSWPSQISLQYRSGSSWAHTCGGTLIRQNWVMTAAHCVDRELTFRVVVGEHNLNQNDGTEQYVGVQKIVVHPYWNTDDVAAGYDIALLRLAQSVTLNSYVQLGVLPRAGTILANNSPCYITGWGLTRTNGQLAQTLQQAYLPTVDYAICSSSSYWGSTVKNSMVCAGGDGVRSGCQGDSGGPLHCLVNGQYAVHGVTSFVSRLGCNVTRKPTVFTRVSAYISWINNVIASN
Summary of the method: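 Porcine pancreatic elastase (500 ng) was combined with 15 two-fold dilutions of test compound, starting at 20 μM. Controls were enzyme-free blank wells and enzyme-plus-DMSO wells. After 3 min at 37°C, N-methoxysuccinyl-Ala-Ala-Pro-Val-p-nitroanilide substrate was added. After 2 h at 37°C, absorbance at 405 was read every 15 s for 21 reads (5 min).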

[3] = target: T1, human neutrophil elastase (NE) (Homo sapiens, UniProt P08246); assay: Absorbance-based protease activity assay, human NE; assay type: biochemical
T1 sequence (P08246 30-267): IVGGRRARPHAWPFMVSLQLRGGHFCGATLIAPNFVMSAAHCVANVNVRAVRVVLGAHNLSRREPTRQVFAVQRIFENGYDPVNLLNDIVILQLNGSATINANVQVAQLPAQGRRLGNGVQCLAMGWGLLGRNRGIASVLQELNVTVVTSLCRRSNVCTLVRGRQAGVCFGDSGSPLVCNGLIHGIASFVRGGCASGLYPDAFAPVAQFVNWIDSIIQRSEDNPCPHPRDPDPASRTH

human cathepsin G = target: T2, human cathepsin G (Homo sapiens, UniProt P08311); assay: Absorbance-based protease activity assay, human cathepsin G; assay type: biochemical
T2 sequence (P08311 21-255): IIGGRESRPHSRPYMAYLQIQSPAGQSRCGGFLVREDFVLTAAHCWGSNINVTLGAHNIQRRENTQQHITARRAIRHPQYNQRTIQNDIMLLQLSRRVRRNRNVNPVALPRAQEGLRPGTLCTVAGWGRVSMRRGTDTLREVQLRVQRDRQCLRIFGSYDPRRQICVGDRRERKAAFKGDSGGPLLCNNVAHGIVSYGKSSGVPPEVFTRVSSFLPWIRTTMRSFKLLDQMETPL
Summary of the method: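 Human cathepsin G (500 ng) combined with 15 two-fold dilutions of test compound from 20 μM; blank and DMSO wells included. After 3 min at 37°C, succinyl-Ala-Ala-Pro-Phe-p-nitroanilide substrate added and absorbance at 405 nm read immediately, 21 reads over 5 min.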

human islets [4] = assay: Phospho-antibody microarray; assay type: cell-based; conditions: 30 min
Summary of the method: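 Human islets cultured overnight in Miami Media #1A at 37°C, 5% CO2. 200 hand-picked islet equivalents collected after 10- or 30-min stimulation and processed for the phospho-antibody array.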

[5] = tested on: transplanted human islets; assay type: in vivo, NSG mice; conditions: 4 weeks
Summary of the method: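 Male 8–10-week NSG mice received 1000 hand-picked human islet equivalents under the kidney capsule. After engraftment, vehicle (DMSO) or test compound was given by osmotic pump for 28 days. Grafts fixed overnight at 4°C in zinc formalin and cut as 5-μm paraffin serial sections. Sections co-stained for Ki67 or pHH3 with insulin and DAPI; cell death by TUNEL.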

EndoC-βH3 cells = assay: Viability assays; assay type: cell-based, human
Summary of the method: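 EndoC-βH3 cells exposed to 1 μM tamoxifen for 21 days, then 14 days wash-out. Starved overnight in 2.8 mM glucose medium and stimulated in 2.8 mM glucose with 0.1% BSA. Cells then trypsinized and labelled with EdU 5 μM for 3 h at 37°C, plus Annexin V. Up to 10,000 cells counted by flow cytometry. Caspase-3 activity measured colorimetrically at 405 nm.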

EndoC-βH1 cells [6] = assay: Static glucose-stimulated insulin secretion assay; assay type: cell-based, human
Summary of the method: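 EndoC-βH1 cells kept overnight in 2.8 mM glucose DMEM growth medium with vehicles (PBS, DMSO), PE 500 ng/ml and/or test compound 1.5 μM. Preincubated 1 hr in KRB (NaCl 115, NaHCO3 24, KCl 5, MgCl2 1, CaCl2 1, HEPES 10 mM; 0.2% BSA) at 2.8 mM glucose. Then 1 hr in KRB at 2.8 or 11.1 mM glucose with PE ± test compound. DNA content measured.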

EndoC-βH1 cells [7] = assay: Phospho-ERK1/2 Western Blotting; assay type: cell-based, human; conditions: PE +/− telaprevir for 30 min
EndoC-βH1 cells [8] = assay: Brillouin microscopy of cell stiffness; assay type: cell-based, human; conditions: PE 250 ng/ml, or PE + telaprevir (750 nm), 24 hr
Summary of the method: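 After 24 hr incubation, stiffness of 12 cells per condition mapped by confocal Brillouin microscopy: 780 nm single-frequency laser, virtually imaged phase array spectrometer, non-contact longitudinal mechanical read-out.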

EndoC-βH1 cells [9] = assay: Phospho-PAK1 Western Blotting; assay type: cell-based, human
Summary of the method: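 EndoC-βH1 cells transfected with scramble oligo or siFAK, or with empty vector or C-terminal 3X FLAG-tagged PTK2 cDNA (lipofectamine). Cells starved overnight in growth medium with 2.8 mM glucose, then stimulated in 2.8 mM glucose plus 0.1% BSA with PBS or PE ± test compound. siFAK cells treated 30 min. RIPA lysates with protease/phosphatase inhibitors, BCA assay, immunoblot for PAK1 S144 and total PAK1.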

human β-cells = assay: Proliferation; assay type: cell-based; conditions: 24 h, non-diabetic human islets
human islets [10] = assay: Western Blotting of phosphoproteins in human islets; assay type: cell-based; conditions: telaprevir 1.5 or 150 μM for 30 min
Summary of the method: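 Human islets cultured overnight in Miami Media #1A at 37°C, 5% CO2, then exposed to test compound for 30 min. RIPA lysates with protease and phosphatase inhibitors, protein by BCA, immunoblotted with phospho-specific and total antibodies.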

[11] = tested on: primary human β-cell cultures; assay: Viability assay in dispersed human islet cells; assay type: cell-based
Summary of the method: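 Human islets dispersed with TrypLE for 30 min at 37°C, neutralized with FBS, seeded on ECM/fibronectin and left overnight. Pretreated 24 h with water or FSLLRY-NH2 plus EdU 10 μM, then 24 h with vehicles or compounds plus EdU 10 μM. β-cells labelled with DA-ZP1; EdU Click-iT Alexa 647 and APC Annexin V. ≥4000 live (Zombie NIR-negative) cells counted by flow cytometry.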

[12] = tested on: HCV-infected individuals with diabetes; conditions: ref Davis et al., 2017; Tallón de Lara et al., 2014; cited from earlier work
HFD mice = assay: High-fat diet insulin-resistant mice, osmotic pump treatment; assay type: in vivo, C57BL6/J mice
Summary of the method: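 Male C57BL6/J mice, obtained at 4 weeks old, kept on low-fat or high-fat diet for 24 weeks. From week 20, weight-matched animals received vehicle (DMSO) or test compound at 30 or 300 μg/kg/day for 28 days by subcutaneous osmotic pump; low-fat mice got vehicle. GTT, ITT and in vivo GSIS at weeks 0 and 4; insulin by ELISA. Pancreas sections used for immunofluorescent β-cell proliferation and mass.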

[13] = telaprevir HD 300 μg/kg/day, osmotic pumps

Molecule: CC(C)[C@@H]1C(=O)N(S(C)(=O)=O)[C@@H]2CCN(C(=O)/C=C/CN3CCCCC3)[C@H]21.Cl [GW311616A]
human β-cell proliferation (human β-cell): enhance human β-cell proliferation

IC50 [1]: 2.3 µM
IC50 [2]: 2 µM
Molecule: CC(C)(C)C(=O)Oc1ccc(S(=O)(=O)Nc2ccccc2C(=O)NCC(=O)O)cc1 [sivelestat]
Ins+ cells after β-cell ablation (Ins+ cells): trend towards an increase
human β-cell proliferation (human β-cell): enhance human β-cell proliferation

IC50 [1]: 3.6 µM
IC50 [2]: 107 µM
IC50 [3]: 33.6 µM
Molecule: C[C@@H](O)[C@H]1C(=O)N2C(C(=O)O)=C(SC3CN(C4=NCCS4)C3)[C@H](C)[C@H]12 [tebipenem]

Molecule: CCC[C@H](NC(=O)[C@@H]1[C@H]2CCC[C@H]2CN1C(=O)[C@@H](NC(=O)[C@@H](NC(=O)c1cnccn1)C1CCCCC1)C(C)(C)C)C(=O)C(=O)NC1CC1 [telaprevir]
inhibition of human cathepsin G (human cathepsin G): virtually no effect
protease-activated receptor (PARs) signaling cascade (human islets [4]): significantly modulated
blood glucose (random-fed or fasting) levels, body weight, glucose sensitivity or human C-peptide levels ([5]; 30 or 300 μg/kg/day, vs vehicle): did not observe differences between groups
Ki67+ β-cells in human grafts [5, 13]: increase
TUNEL+ β-cells in human grafts [5, 13]: decrease
regeneration levels and survival of siFAK FSLLRY-treated cells (EndoC-βH3 cells; PE + telaprevir): restored
proliferation/apoptosis ratio (β-cell viability) in scramble cells (EndoC-βH3 cells; tamoxifen-treated EndoC-βH3, PE, or PE + telaprevir): boosted β-cell viability levels even higher than control cells
IC50 [1]: 0.0158 µM
Ins+ cells after β-cell ablation (Ins+ cells): significant increase
glucose responsiveness (GSIS) in cells treated with PE (EndoC-βH1 cells [6]; PE 500 ng/ml + telaprevir 1.5 μM): restore glucose responsiveness
β-cell function (GSIS) in the absence of PE (EndoC-βH1 cells [6]; telaprevir 1.5 μM alone): maintained normal function
phospho-ERK1/2 levels (EndoC-βH1 cells [7]): significantly increased phospho-ERK1/2 levels
Brillouin frequency shift (stiffness) (EndoC-βH1 cells [8]): completely reverse these effects
phospho-PAK1 levels in scramble cells (EndoC-βH1 cells [9]; 30 min, PE vs PBS, or PE + telaprevir at high dose vs PE alone): significantly increasing phosphorylation of PAK1
phosphorylated PAK1 in siFAK cells (EndoC-βH1 cells [9]; PE + telaprevir vs PE-treated siFAK samples, 30 min): significantly decreased
phospho-PAK1 levels in EV (empty vector) cells (EndoC-βH1 cells [9]; PE, or PE + telaprevir): restored
IC50 ([2]; read-out: IC50 pPE): 0.0402 µM
proliferation of other islet cell types, including α-cells and δ-cells (human β-cells): did not significantly stimulate proliferation
β-cell apoptosis (TUNEL) (human β-cells; telaprevir at 100 μg/ml): significantly reducing apoptosis
β-cell proliferation (Ki67 or pHH3), increase compared to control (human β-cells; telaprevir at 100 μg/ml): ~ 3 fold
phosphorylation levels of PAK1, PTK2B and ERK1/2 (human islets [10]): up-regulated
β-cell viability (EdU+/Annexin V+ in DA-ZP1+ cells) ([11]; PE +/− telaprevir for 24 h): significantly improved β-cell survival
HbA1C levels [12]: reduce
circulating C-peptide [12]: increase
IC50 [3]: 3.6 µM
concentrations that partially inhibit human NE activity [3]: > 10 µM
insulin sensitivity or GSIS (HFD mice; 4-week time point, vs HFD vehicle): did not affect
glucose tolerance (HFD mice; high dose 300 μg/kg/day, week 4, vs HFD vehicle): improvement in glucose tolerance
random-fed blood glucose levels or body weights (HFD mice; telaprevir 30 or 300 μg/kg/day vs HFD vehicle): did not exhibit differences
area under the curve during GTT (HFD mice; telaprevir HD 300 μg/kg/day): statistically similar to the LFD vehicle group, although not significantly different from vehicle-HFD mice
β-cell mass (HFD mice; telaprevir HD 300 μg/kg/day vs HFD vehicle): significantly higher β-cell mass
4 h fasting C-peptide and fasting blood glucose (HFD mice; telaprevir HD, after 4-week treatment compared to week 0): lowered
β-cell mass (HFD mice; telaprevir LD 30 μg/kg/day vs HFD vehicle): comparable
β-cell size (HFD mice; telaprevir LD and HD vs HFD vehicle): slightly lower β-cell size

Molecule: FSLLRY-NH2
capacity of telaprevir to counteract the detrimental effects of PE in FSLLRY-NH2 treated cells ([11]; FSLLRY-NH2 pre-incubation, PE + telaprevir 24 h): impaired

B1: SerpinB1: endogenous protease (elastase) inhibitor derived from the liver that promotes human β-cell proliferation (protein, UniProt P30740 1-379, looked up)
Leukocyte elastase inhibitor: MEQLSSANTRFALDLFLALSENNPAGNIFISPFSISSAMAMVFLGTRGNTAAQLSKTFHFNTVEEVHSRFQSLNADINKRGASYILKLANRLYGEKTYNFLPEFLVSTQKTYGADLASVDFQHASEDARKTINQWVKGQTEGKIPELLASGMVDNMTKLVLVNAIYFKGNWKDKFMKEATTNAPFRLNKKDRKTVKMMYQKKKFAYGYIEDLKCRVLELPYQGEELSMVILLPDDIEDESTGLKKIEEQLTLEKLHEWTKPENLDFIEVNVSLPRFKLEESYTLNSDLARLGVQDLFNSSKADLSGMSGARDIFISKIVHKSFVEVNEEGTEAAAATAGIATFCMLMPEENFTADHPFLFFIRHNSSGSILFLGRFSSP
human β-cell proliferation (human β-cell): promotes human β-cell proliferation
